Assay results from ChEMBL document CHEMBL1131605, “Synthesis and pharmacological activity of triazolo[1,5-a]triazine derivatives inhibiting eosinophilia” (1998).

Legend:
Format in all cases: functional
[1] = test system: Rattus norvegicus; assay: Percent inhibition value on the Sephadex-induced lung eosinophilia model at an intraperitoneal (ip) dose of 3 mg/kg
Method in brief: (§1)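 Male Wistar rats, five per group; Sephadex G-200 (0.5 mg/mL in sterile saline, swollen by boiling 5 h), 1 mL injected via tail vein on days 0, 3 and 5; drug or vehicle given ip 10 min before each Sephadex injection. Day 7: lavage with heparinized PBS (37 °C), repeated, pooled; cells counted microscopically. Inhibition (%) from group-mean eosinophil/total-cell ratio versus vehicle.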

[2] = test system: Rattus norvegicus; assay: Percent inhibition value on the Sephadex-induced lung eosinophilia model at an intraperitoneal (ip) dose of 30 mg/kg; method in brief: as §1
[3] = test system: Rattus norvegicus; assay: Percent inhibition value on the Sephadex-induced lung eosinophilia model at an intraperitoneal (ip) dose of 0.1 mg/kg; method in brief: as §1

Compound: C/N=C(\S)n1nc(-c2ccco2)nc1N
- inhibition in vivo at 3 mg/kg [1]: 18%

Compound: Cn1cnc2nc(-c3ccc(Cl)cc3Cl)nn2c1=S
- inhibition in vivo at 3 mg/kg [1]: 90%

Compound: Cn1cnc2ccccc2c1=S
- inhibition in vivo at 30 mg/kg [2]: 22%

Compound: CCCCn1cnc2ncnn2c1=S
- inhibition in vivo at 30 mg/kg [2]: 23%

Compound: C/N=C(\S)n1nc(/C=C/c2ccc(Cl)cc2)nc1N
- inhibition in vivo at 3 mg/kg [1]: 25%

Compound: Cn1c(-c2ccccc2)nc2ncnn2c1=S
- inhibition in vivo at 30 mg/kg [2]: 29%

Compound: CCOc1ncnc2ncnn12
- inhibition in vivo at 30 mg/kg [2]: 6%

Compound: C/N=C(\S)n1nc(-c2ccc(-c3ccccc3)cc2)nc1N
- inhibition in vivo at 3 mg/kg [1]: 58%

Compound: C/N=C(\S)n1nc(-c2ccc(Cl)c3ccccc23)nc1N
- inhibition in vivo at 3 mg/kg [1]: 14%

Compound: Cn1cnc2nc(-c3ccc(F)cc3)nn2c1=S
- inhibition in vivo at 3 mg/kg [1]: 38%

Compound: Cn1cnc2ncnc-2c1S
- inhibition in vivo at 30 mg/kg [2]: 9%

Compound: CCCn1cnc2ncnn2c1=S
- inhibition in vivo at 30 mg/kg [2]: 49%

Compound: CSc1nc(N)nc2ncnn12
- inhibition in vivo at 30 mg/kg [2]: -29%

Compound: Cn1cnc2nc(-c3ccc(Br)cc3)nn2c1=S
- inhibition in vivo at 3 mg/kg [1]: 84%

Compound: Cc1nc2nc(-c3ccc(Cl)cc3)nn2c(=S)n1C
- inhibition in vivo at 3 mg/kg [1]: 60%

Compound: CCOC(=O)C(=O)Nc1nc2ncn(C)c(=S)n2n1
- inhibition in vivo at 30 mg/kg [2]: -2%

Compound: C/N=C(\S)n1nc(-c2ccc(Cl)cn2)nc1N
- inhibition in vivo at 3 mg/kg [1]: -2%

Compound: C/N=C(\S)n1nc(-c2cccs2)nc1N
- inhibition in vivo at 3 mg/kg [1]: -7%

Compound: C/N=C(\S)n1nc(-c2ccc(Cl)cc2)nc1N
- inhibition in vivo at 3 mg/kg [1]: 88%

Compound: C/N=C(\S)n1nc(Oc2ccccc2)nc1N
- inhibition in vivo at 3 mg/kg [1]: -5%

Compound: Cn1cnc2nc(-c3ccc(C#N)cc3)nn2c1=S
- inhibition in vivo at 30 mg/kg [2]: 79%

Compound: Cn1cnc2ncnn2c1=S
- inhibition in vivo at 30 mg/kg [2]: 69%

Compound: CNC(=S)n1nc(SC)nc1N
- inhibition in vivo at 30 mg/kg [2]: 54%

Compound: Cn1cnc2nc(-c3ccc(Cl)c(Cl)c3)nn2c1=S
- inhibition in vivo at 3 mg/kg [1]: 89%

Compound: C/N=C(\S)n1nc(C#Cc2ccccc2)nc1N
- inhibition in vivo at 3 mg/kg [1]: 0%

Compound: C/N=C(\S)n1nc(Cc2ccccc2)nc1N
- inhibition in vivo at 3 mg/kg [1]: -24%

Compound: Cn1cnc2ncnn2c1=O
- inhibition in vivo at 30 mg/kg [2]: 17%

Compound: Cc1nc2ncnn2c(=S)n1C
- inhibition in vivo at 30 mg/kg [2]: 18%

Compound: CSc1nc(N)n2ncnc2n1
- inhibition in vivo at 30 mg/kg [2]: -7%

Compound: Cn1c(-c2ccccc2)nc2nc(-c3ccc(Cl)cc3)nn2c1=S
- inhibition in vivo at 3 mg/kg [1]: 5%

Compound: c1nc2nc(NC3CCCCC3)nc(NC3CCCCC3)n2n1
- inhibition in vivo at 30 mg/kg [2]: 1%

Compound: CNc1nc(NC)n2ncnc2n1
- inhibition in vivo at 30 mg/kg [2]: 38%

Compound: Cn1cnc2nc(-c3ccc(Cl)cc3)nn2c1=S
- inhibition in vivo at 3 mg/kg [1]: 90%
- inhibition in vivo at 30 mg/kg [2]: 92%

Compound: C/N=C(\S)n1nc(-c2ccc(Cl)nc2)nc1N
- inhibition in vivo at 3 mg/kg [1]: -9%

Compound: Cn1cnc2nc(-c3ccccc3)nn2c1=S
- inhibition in vivo at 30 mg/kg [2]: -1%

Compound: Cn1cnc2nncc-2c1S
- inhibition in vivo at 30 mg/kg [2]: -13%

Compound: CNC(=S)n1nc(/N=C/c2ccccc2)nc1N
- inhibition in vivo at 3 mg/kg [1]: 37%

Compound: Cn1cnc2nc(-c3ccc(C(F)(F)F)cc3)nn2c1=S
- inhibition in vivo at 3 mg/kg [1]: 87%

Compound: C[C@@H]1C[C@H]2[C@@H]3CCC4=CC(=O)C=C[C@]4(C)[C@@]3(F)[C@@H](O)C[C@]2(C)[C@@]1(O)C(=O)CO [DEXAMETHASONE]
- inhibition in vivo at 0.1 mg/kg [3]: 95%
